Source: the EternaBench riboswitch data

System: MS2 coat protein
Test: apparent Kd, MS2 coat protein; higher = weaker binding; RNA-MaP array; FMN 200 µM where present
Procedure, shortened: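 Designs were transcribed by stalled E. coli RNA polymerase on Illumina sequencing-chip clusters. They were titrated with SNAP-549-labelled MS2 coat protein from 0.7 or 1.5 nM, doubling to 3 µM, without and then with constant ligand. Buffer: 100 mM Tris-HCl pH 7.5, 80 mM KCl, 4 mM MgCl2, BSA, DTT, yeast tRNA, Tween-20. Green signal was normalised to red-channel RNA signal and control-cluster median Fmax. Apparent Kd is the median of filtered per-cluster binding-curve fits.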

[1] = designed as: OFF switch for flavin mononucleotide, no ligand
[2] = ligand present: flavin mononucleotide, designed as: OFF switch for flavin mononucleotide
[3] = designed as: ON switch for flavin mononucleotide, no ligand
[4] = ligand present: flavin mononucleotide, designed as: ON switch for flavin mononucleotide

| Sequence | apparent Kd [1] [nM] | apparent Kd [2] [nM] | apparent Kd [3] [nM] | apparent Kd [4] [nM] |
| --- | --- | --- | --- | --- |
| GAUAGGACAGAGAAGGACGUGGCUAGAGAUACUAGCAUAAAGGUCCAAACAUGAGGAUCACCCAUGUAGGAUAUCUGUCCUAUC | 6.59 | 8.89 |  |  |
| GAUCACUGAGGAUAUACACAGAUACAAAGUAUCUGAGCGUGACAUGAGGAUCACCCAUGUAGAAGGCAGAGGUC | 190 | 769 |  |  |
| GAUCCGUCCUAGAAGGCCAUCCAACAUGAGGAUCACCCAUGUGCGGACUGGAGGAUAUAGGUGGGAUAGGCCUAGGGCCCGGUC |  |  | 7.43 | 5.55 |
| GAUCGUAUCCUAGGAUAUUCAUAAAACAUGAGGAUCACCCAUGUUAACUUGGGAGAAGGAGGAUACGAUCAACAGCGAAAGCUG |  |  | 7.35 | 5.09 |
| GAUUAACAUGAGGAUCACCCAUGUCGUUUUAUGGGAGGAUAUACGUGGACCGUAGUCCGCGUAGAAGGCCUAAUUG |  |  | 125 | 30.4 |
| GAUUAACAUGAGGAUCACCCAUGUGAGGAUAUGGAAUGGCUCAUUUUUUGAUUCCCGUCUAGAAGGCACAUCUU | 71.8 | 83.8 |  |  |
| GAUUAACAUGAGGAUCACCCAUGUGAGGAUAUGGACUGGCUCACUUUCCGAUUCCCGUCUAGAAGGCGCAUCUU | 38.3 | 38.3 |  |  |
| GAUUACAAGUAAGGAUAUGUAUAUGAAACAUAUACAGAAGGUACAUGAGGAUCACCCAUGUUCUUGCAACGCGAAUAUGUAAUC | 17.2 | 21.6 |  |  |
| GAUUACAUCACAGGAUAUAGAAUAAAACAGAUUUUAGAAGGGUGAGCCUCGUCGACCGCGACAUGAGGAUCACCCAUGUUGUGU |  |  | 18.4 | 35.7 |
| GAUUCGCGUGAGAAGGACAUGAGGAUCACCCAUGUAGGAUAUCACGGUCCGUAGAGGAUUUCAAACCGUACUGGGUCAUAGUGU |  |  | 14.4 | 6.56 |
| GAUUCGCGUGAGAAGGACAUGAGGAUCACCCAUGUAGGAUAUCACGGUCCUUAGAGGAUUUCAAACCGUACUGGGUCAUAGUGU |  |  | 15.2 | 6.7 |
| GAUUGACAUGAGGAUCACCCAUGUGAGGAUAUCGGCCGGAUCUUGUUAGCUUCCAUCGCGAGAAGGCACAUAGG | 66.1 | 73.5 |  |  |
| GAUUGAGAGCAGGAUAUCUUAGAAAUGUAUGAAAGAGAAGGGCUCACAUGAGGAUCACCCAUGUGGUCCUAGAU | 32.7 | 256 |  |  |
| GCAAACACAUGAGGAUCACCCAUGUGGAAAGAGCAAUUAGGCUAGGAUAUUCAUGUCGUUUGCAAGAAGAAGGAGCCAUAGUGG |  |  | 560 | 157 |
| GCAAAGCCUGACAUGAGGAUCACCCAUGUUAGAUUGUUAUGUCAGGAUAUUGUCUAGACCCUAGACAAGAAGGGAUGCUUUGCA |  |  | 472 | 29.1 |
| GCAACGCUUGACAUGAGGAUCACCCAUGUUAGAUUGUUAUGUCAGGAUAUAGUCUAGAAACUAGACUAGAAGGGAUAUGUUGCU |  |  | 269 | 44.2 |
| GCAAUCGCAUGAGGAUAUGCUCGAGUUUAGAGAGCAGAAGGCAUGUCAUAAGACAUGAGGAUCACCCAUGUAGUUAAAAUGGCA |  |  | 39.9 | 9.42 |
| GCACAUGAGGAUCACCCAUGUGGUCCAGAAGGCCAGAGGACUUGCUUUUAGCAAGUCCUUCAAAUGGAGGAUAUGGAGGGUUCU |  |  | 237 | 42 |
| GCACAUGAUACAGGAUAUGUAUUGGAAUAUAUAAUGAAUUAGAUGAAAUUGACAGAAGGGUAGACAUGAGGAUCACCCAUGUGC | 324 | 186 |  |  |
| GCACAUGAUACAGGAUAUGUUUUGGAUUUUAUAUGCAGUUAUUUUAUUUUGACAGAAGGGUAUACAUGAGGAUCACCCAUGUGC | 76.3 | 48.1 |  |  |
| GCACGAGACUAAGGAUAUGGUGUACCUACAUGUAACAUGAGGAUCACCCAUGUAGUAAGUAUGAUUCAGAAGGUAGAGACGUGC |  |  | 47.3 | 18.6 |
| GCACGGUAUGUAGGAUAUGCAUAGCAUUGCUAUGCAGAAGGACAUGAGGAUCACCCAUGUAUGUAUUCCAUACAAUUCCCGUGC | 5.41 | 5.82 |  |  |
| GCACUGGAUGUAGGAUAUCAGGACGAUAAGUCCUGAGAAGGACAUGAGGAUCACCCAUGUAAAACUUCACCAGUGCAUAAUAUA | 13.3 | 15.9 |  |  |
| GCACUGGAUGUAGGAUAUCAGGACGAUAAGUCCUGAGAAGGACAUGAGGAUCACCCAUGUGACUCAUAACCAGUGCAUAAUAUA | 27 | 142 |  |  |
| GCACUUUUAUUUGAACCGAUACGAACAUGAGGAUCACCCAUGUAGGAUAUGCUAAAAGUUGUGAUGCAGAAGGACAUUAAGUGC | 7.73 | 9.21 |  |  |
| GCACUUUUAUUUGAACCGUUUCGAACAUGAGGAUCACCCAUGUAGGAUAUGCUAAAAGUUGUGAUGCAGAAGGACAUUAAGUGC | 6.94 | 7.5 |  |  |
| GCAGAAGUAGUGAGGAUAUGCUCUACCUCGGUAGAGCAGAAGGCACAUGAGGAUCACCCAUGUGAUUCUUCUGC | 26.9 | 158 |  |  |

| Sequence | apparent Kd [1] [nM] | apparent Kd [2] [nM] | apparent Kd [3] [nM] | apparent Kd [4] [nM] |
| --- | --- | --- | --- | --- |
| GCAGACGUAGUGAGGAUAUGCUCUACCUCGGUAGAGCAGAAGGCACAUGAGGAUCACCCAUGUGAUUUCUCUGC | 37.2 | 421 |  |  |
| GCAGACGUAGUGAGGAUAUGCUCUACCUCGGUAGAGCAGAAGGCACAUGAGGAUCACCCAUGUGGCUCCUCUGC | 16.2 | 25.1 |  |  |
| GCAGCAAUCUAAAACAUGAGGAUCACCCAUGUCGAGAGAUAUGAGGAUAUGCAUCUGAAGAAGAUGCAGAAGGCAUUGUGCUGC |  |  | 8.1 | 6.15 |
| GCAGCACACAUUAACAUGAGGAUCACCCAUGUCAAAAGACAUGAGGAUAUGCAUCUGAAGAAGAUGCAGAAGGCAUUGUGCUGC |  |  | 467 | 24.2 |
| GCAGCACAGAUUUACAUGAGGAUCACCCAUGUCUAUUAAGAUGAGGAUAUGCUUCGAAUGAUGUUGCAGAAGGCAUUGUGCUGC |  |  | 10.9 | 6.6 |
| GCAGCCGAUGCAGGAUAUCAGCACGUGUAGUGCUGAGAAGGGCACAUGAGGAUCACCCAUGUGAUCAAUUAAUAUCGAUGCUGC | 6.56 | 14.3 |  |  |
| GCAGCGCCUGACAUGAGGAUCACCCAUGUUCCAUUGUUGAGUCAGGAUAUAGUCUAGAAACUAGACUAGAAGGGAUAUGCUGCU |  |  | 70.2 | 50.8 |
| GCAGCGUCUGCAGGAUAUCAGCACGUGUAGUGCUGAGAAGGGCACAUGAGGAUCACCCAUGUGAUCAAUUAAUAGACAUGCUGC | 6.98 | 15.5 |  |  |
| GCAGCUAAUGCAGGAUAUCAGCACGUGUAGUGCUGAGAAGGGCACAUGAGGAUCACCCAUGUGAUCAAUUAAUAUUAAUGCUGC | 24.9 | 152 |  |  |
| GCAGGCUUCGAGAAGGACAUGAGGAUCACCCAUGUGCGUGUGAAGCAGCCGUGAGGCUGCAUCAUGUAGGAUAUCGGAGUCUGU | 77.8 | 650 |  |  |
| GCAGGUCGGAAGGAUAUGAAUCUGCUCGCAGUUUCAGAAGGUCUGACAUGAGGAUCACCCAUGUUGGGCGCAUC | 56.5 | 236 |  |  |
| GCAUACAUUCGAGGAUAUCGGUGAACAAAUUAACGAGAAGGCGAUAGAAUGUUUAAUCUUAUAAACAUGAGGAUCACCCAUGUA |  |  | 35.2 | 25.2 |
| GCAUACAUUCGAGGAUAUCGGUGAACAAAUUAACGAGAAGGCGAUAUAAUGUUUAAUCUUAUAAACAUGAGGAUCACCCAUGUA |  |  | 76.9 | 31.2 |
| GCAUAUAUAUAAGGAUAUGCAUCACUGAGAAAUUUAGUGAGGAAGAUCACAUGAGGAUCACCCAUGUAGAAGGUAUAUAUGUGC | 8.18 | 46 |  |  |
| GCAUCCAUAGUGAGGAUAUACCUCUGGAUACAUAGGUAGAAGGCACAUGAGGAUCACCCAUGUUCCUAGGAUGC | 20.2 | 40.1 |  |  |
| GCAUGAAAUGUGAGGAUAUACCUCUGGAUACAUAGGUAGAAGGCACAUGAGGAUCACCCAUGUCCUAAACAUGC | 34.7 | 42.2 |  |  |
| GCAUGAGACUAAGGAUAUGAUGUACCUAUAUGUGACAUGAGGAUCACCCAUGUGGUAAGUAUGAUUCAGAAGGUAGAGAUAUGC |  |  | 67.8 | 28.3 |
| GCAUGCAAGUAGAAGGUCGGAUAUUUUGAUACCGAAGGAUAUACAGAAUCAUAUCCACAUGAUAACAUGAGGAUCACCCAUGUA | 21.4 | 26.7 |  |  |
| GCAUUGAUAGCAGGAUAUAUGUUUCCUACAUGAGGAUCACCCAUGUAGGUGAUCAGCCGAGAAAAGUAGAAGGGCUAUCAAUGC |  |  | 15.6 | 14.1 |
| GCAUUUUAUGCAGGAUAUUGUCUUUGGAUUAAACAAGAAGGGCAUAACAUGAGGAUCACCCAUGUUUUAUAGGUAUAUAUGUUC | 14.2 | 21.6 |  |  |
| GCCAACUAAUGAGGAUAUGGCACCUUAUUGGUGCCAGAAGGCAUGUCAAUUGACAUGAGGAUCACCCAUGUAUUAUAGUUGGCG |  |  | 878 | 109 |
| GCCAGCGCAUGAGGAUAUGCUCCCGUUUCGGGAGCAGAAGGCAUGUCAUAAGACAUGAGGAUCACCCAUGUAGUUAAGAUGGCA |  |  | 258 | 13.6 |
| GCCAGGCAUGUAGGAUAUCCAUUGCGUCGCGUUGGAGAAGGGCAGCACACAUGAGGAUCACCCAUGUGGUCUCCCAUGAUGUGU | 209 | 223 |  |  |
| GCCAUCCUAUGAGGAUAUGACACCGAAACGGUGUCAGAAGGCAUGUCGAUAGACAUGAGGAUCACCCAUGUUUACAGGAUGGCA |  |  | 132 | 22 |
| GCCAUCGCAUGAGGAUAUGCUCCGGUUUCCGGAGCAGAAGGUAUGUCAUAUGACAUGAGGAUCACCCAUGUAGUUAAGAUGGCA |  |  | 571 | 54.7 |
| GCCAUCGCAUGAGGAUAUGCUCGGGUUUCCCGAGCAGAAGGCAUGUAAUAAAACAUGAGGAUCACCCAUGUAGUUAAGAUGGCA |  |  | 8.29 | 5.36 |
| GCCAUCGCAUGAGGAUAUGCUCGGGUUUCCCGAGCAGAAGGCAUGUCGUAAGACAUGAGGAUCACCCAUGUAGUUAAGAUGGCA |  |  | 915 | 76.8 |
